In ChEMBL document CHEMBL2331309, “2,3-Diarylpropenoic acids as selective non-steroidal inhibitors of type-5 17β-hydroxysteroid dehydrogenase (AKR1C3)” (Eur J Med Chem, 2013):
Residue numbers refer to the chain shown, from its start. Active and inactive are the calls of the source. The calls are words filed in the database; no cut-off is given here.

Assays:
[1] = molecular target: T1, Aldo-keto reductase family 1 member C3 (Homo sapiens, UniProt P42330); test: Inhibition of recombinant AKR1C3 (unknown origin) assessed as decrease in oxidation of 1-acenaphthenol substrate by spectrophotometric analysis
T1 sequence (P42330 whole entry): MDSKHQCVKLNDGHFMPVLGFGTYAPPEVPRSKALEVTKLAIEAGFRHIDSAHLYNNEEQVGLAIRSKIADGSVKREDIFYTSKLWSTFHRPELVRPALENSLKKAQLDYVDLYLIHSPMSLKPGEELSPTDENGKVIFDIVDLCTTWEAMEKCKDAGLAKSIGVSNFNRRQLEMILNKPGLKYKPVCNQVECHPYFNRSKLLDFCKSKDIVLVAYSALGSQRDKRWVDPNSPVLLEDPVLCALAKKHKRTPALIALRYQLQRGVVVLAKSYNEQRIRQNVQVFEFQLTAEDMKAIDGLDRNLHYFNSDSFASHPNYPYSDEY

[2] = molecular target: T2, Aldo-keto reductase family 1 member C1 (Homo sapiens, UniProt Q04828); test: Inhibition of human recombinant AKR1C1 expressed in Escherichia coli assessed as decrease in oxidation of 1-acenaphthenol substrate by spectrophotometric analysis
T2 sequence (Q04828 whole entry): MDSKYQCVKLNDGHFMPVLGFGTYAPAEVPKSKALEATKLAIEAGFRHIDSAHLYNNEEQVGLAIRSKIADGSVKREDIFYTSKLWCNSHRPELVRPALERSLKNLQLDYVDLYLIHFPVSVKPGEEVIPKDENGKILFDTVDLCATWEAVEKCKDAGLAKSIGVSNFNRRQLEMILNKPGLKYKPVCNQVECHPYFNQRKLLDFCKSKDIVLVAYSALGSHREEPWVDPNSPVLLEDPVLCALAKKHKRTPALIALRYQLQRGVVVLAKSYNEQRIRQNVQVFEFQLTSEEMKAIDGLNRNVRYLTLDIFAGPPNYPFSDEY
How it was run: (§1)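 IC50 measured for compounds giving over 50% inhibition at 100 μM. Assay uses 1-acenaphthenol oxidation with 2.3 mM NAD⁺ in pH 9.0 100 mM phosphate buffer with 0.005% Triton X-114 and 5% DMSO. AKR1C1 runs at 30 μM substrate and 0.3 μM enzyme; AKR1C2 at 50 μM substrate and 0.2 μM enzyme. Initial rates come from NADH at 340 nm. IC50 is read from log[inhibitor] versus % inhibition plots.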

[3] = molecular target: T3, Aldo-keto reductase family 1 member C1 (Homo sapiens) (UniProt Q04828); test: Inhibition of human recombinant AKR1C1 expressed in Escherichia coli assessed as decrease in oxidation of 1-acenaphthenol substrate at 100 uM by spectrophotometric analysis
T3 sequence (whole entry): T2 sequence (Q04828 whole entry)
How it was run: (§2)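 Single-point screen at 100 μM compound. Recombinant enzyme oxidizes 1-acenaphthenol with 2.3 mM NAD⁺ in 100 mM phosphate buffer pH 9.0, 0.005% Triton X-114, 5% DMSO. AKR1C1: 30 μM substrate (Km), 0.3 μM enzyme. AKR1C2: 50 μM substrate (Km), 0.2 μM enzyme. NADH formation read at 340 nm from initial velocities. Result given as % inhibition.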

[4] = molecular target: T4, Aldo-keto reductase family 1 member C2 (Homo sapiens) (UniProt P52895); test: Inhibition of recombinant AKR1C2 (unknown origin) assessed as decrease in oxidation of 1-acenaphthenol substrate at 100 uM by spectrophotometric analysis; how it was run: as §2
T4 sequence (whole entry): T2 sequence (Q04828 whole entry) with T38V, R47H, L54V, C87S, V151M, R170H, Q172L

[5] = molecular target: T5, Aldo-keto reductase family 1 member C2 (Homo sapiens, UniProt P52895); test: Inhibition of recombinant AKR1C2 (unknown origin) assessed as decrease in oxidation of 1-acenaphthenol substrate by spectrophotometric analysis; how it was run: as §1
T5 sequence (P52895 whole entry): T2 sequence (Q04828 whole entry) with T38V, R47H, L54V, C87S, V151M, R170H, Q172L

IC50 [1]	IC50 [2]	inhibition [3]	inhibition [4]	IC50 [5]	Structure (SMILES)
17 µM	19.1 µM	81.7%	78.3%	20.8 µM	CSc1ccc(/C=C(/C(=O)O)c2cccc(Cl)c2)cc1
–	–	inactive	inactive	–	CS(=O)(=O)c1ccc(/C(=C\c2ccc(O)cc2)C(=O)O)cc1
121 µM	–	14.4%	20.6%	–	COc1ccc(/C=C(/C(=O)O)c2cc(OC)c(OC)c(OC)c2)cc1O
–	–	6.4%	13.8%	–	COc1cc(/C(=C\c2cccc3ccccc23)C(=O)O)cc(OC)c1OC
13.4 µM	–	inactive	1.1%	–	Cc1ccc(/C=C(/C(=O)O)c2ccc(S(C)(=O)=O)cc2)cc1
38.7 µM	–	9.7%	39.6%	–	COc1ccc(/C=C(/C(=O)O)c2ccc3ccccc3c2)cc1OC
139 µM	30.8 µM	77.6%	61.4%	34.4 µM	CS(=O)(=O)c1ccc(/C=C(/C(=O)O)c2ccccc2)cc1
–	–	45.2%	24.2%	–	CS(=O)(=O)c1ccc(/C=C(/C(=O)O)c2ccc3c(c2)OCO3)cc1
–	–	15.1%	4.3%	–	COc1ccc(/C=C(/C(=O)O)c2cc(OC)c(OC)c(OC)c2)cc1
–	–	5.9%	10.6%	–	CC(=O)NS(=O)(=O)c1ccc(/C=C(/C(=O)O)c2ccc(S(C)(=O)=O)cc2)cc1
8.3 µM	6.6 µM	88.1%	75.2%	27.3 µM	CSc1ccc(/C=C(/C(=O)O)c2ccc(Cl)cc2)cc1
76.7 µM	19.3 µM	75.9%	66.4%	23.1 µM	CS(=O)(=O)c1ccc(/C=C(/C(=O)O)c2cccc(Cl)c2)cc1
13.6 µM	–	34.8%	58.3%	74.3 µM	CS(=O)(=O)c1ccc(/C(=C\c2cccc(Br)c2)C(=O)O)cc1
–	–	40%	27%	–	COc1cc(/C(=C\c2cccc(OC(C)=O)c2)C(=O)O)cc(OC)c1OC
–	–	6.1%	0.6%	–	COc1ccc(/C=C(/C(=O)O)c2cc(OC)c(OC)c(OC)c2)cc1OC
10.8 µM	–	34.7%	24.3%	–	CS(=O)(=O)c1ccc(/C(=C\c2ccc(Cl)cc2)C(=O)O)cc1
–	7.9 µM	90.1%	47.5%	–	O=C(O)/C(=C/c1ccccc1)c1ccccc1
–	23.3 µM	86.1%	69.7%	44.6 µM	CS(=O)(=O)c1ccc(/C=C(/C(=O)O)c2ccc(F)cc2)cc1
51 µM	–	inactive	inactive	–	CS(=O)(=O)c1ccc(/C=C(/C(=O)O)c2ccc(S(C)(=O)=O)cc2)cc1
–	8.7 µM	97.8%	87.3%	25.2 µM	CC(=O)NS(=O)(=O)c1ccc(/C=C(/C(=O)O)c2ccccc2)cc1
86.6 µM	15.7 µM	89.6%	63.4%	26.9 µM	CS(=O)(=O)c1ccc(/C=C(/C(=O)O)c2ccc(Cl)cc2)cc1

IC50 [1]	IC50 [2]	inhibition [3]	inhibition [4]	IC50 [5]	Structure (SMILES)
69.8 µM	–	26.3%	27.3%	–	CS(=O)(=O)c1ccc(/C(=C\c2ccccc2)C(=O)O)cc1
–	–	-5.2%	9.9%	–	COc1ccc(/C=C(/C(=O)O)c2cc(OC)c(OC)c(OC)c2)cc1F
–	–	8%	3.2%	–	COc1ccc(/C=C(/C(=O)O)c2cc(OC)c(OC)c(OC)c2)cc1OC(C)=O
38.9 µM	–	15.4%	27%	–	CS(=O)(=O)c1ccc(/C(=C\c2cccc(F)c2)C(=O)O)cc1
16.8 µM	–	44.5%	43%	–	CS(=O)(=O)c1ccc(/C(=C\c2cccc(Cl)c2)C(=O)O)cc1
–	–	inactive	inactive	–	CS(=O)(=O)c1ccc(/C(=C\c2cccc(O)c2)C(=O)O)cc1
23.3 µM	–	3.5%	18.4%	–	CS(=O)(=O)c1ccc(/C(=C\c2ccc(C(F)(F)F)cc2)C(=O)O)cc1
30.2 µM	12.3 µM	87%	59.1%	41.2 µM	CSc1ccc(/C=C(/C(=O)O)c2ccccc2)cc1
4.9 µM	–	28.7%	19.2%	–	CS(=O)(=O)c1ccc(/C(=C\c2ccc(Br)cc2)C(=O)O)cc1
33.1 µM	–	46.5%	27.2%	–	CS(=O)(=O)c1ccc(/C(=C\c2ccc(O)c(O)c2)C(=O)O)cc1
–	–	7.8%	55.9%	77 µM	COc1cc(/C(=C\c2cccc(F)c2)C(=O)O)cc(OC)c1OC
43.1 µM	–	21%	9.2%	–	CS(=O)(=O)c1ccc(/C(=C\c2ccc(F)cc2)C(=O)O)cc1
–	–	64.7%	57.4%	–	CSc1ccc(-c2ccc(/C=C(/C(=O)O)c3ccc(S(C)(=O)=O)cc3)cc2)cc1
–	–	9.6%	15.9%	–	COc1cc(/C(=C\c2ccc3ccccc3c2)C(=O)O)cc(OC)c1OC
–	–	inactive	inactive	–	COc1cc(/C=C(/C(=O)O)c2ccc(S(C)(=O)=O)cc2)cc(OC)c1OC
5.8 µM	–	43.8%	14.4%	–	CSc1ccc(/C=C(/C(=O)O)c2ccc(S(C)(=O)=O)cc2)cc1
128 µM	–	29.4%	77.8%	24.2 µM	COc1ccc(/C=C(/C(=O)O)c2cccc3ccccc23)cc1OC
36.9 µM	–	inactive	inactive	–	COc1ccc(/C=C(/C(=O)O)c2ccc(S(C)(=O)=O)cc2)cc1
13.6 µM	–	inactive	inactive	–	CCc1ccc(/C=C(/C(=O)O)c2ccc(S(C)(=O)=O)cc2)cc1
0.3 µM	1.8 µM	–	–	4.1 µM	CC(=O)O[C@]1(C(C)=O)CC[C@H]2[C@@H]3C[C@H](C)C4=CC(=O)CC[C@]4(C)[C@H]3CC[C@@]21C [MEDROXYPROGESTERONE ACETATE]
